Measurements taken from ChEMBL document CHEMBL4673252, “Discovery and Early Clinical Development of Isobutyl 1-[8-Methoxy-5-(1-oxo-3H-isobenzofuran-5-yl)-[1,2,4]triazolo[1,5-a]pyridin-2-yl]cyclopropanecarboxylate (LEO 39652), a Novel "Dual-Soft" PDE4 Inhibitor for Topical Treatment of Atopic Dermatitis” (J Med Chem, 2020).

Key:
[1] = Clearance in human liver microsomes at 0.5 uM incubated for 40 mins in presence of NADPH by LC-MS/MS analysis; type: ADME, Microsome; conditions: read-out: CLH
Procedure, shortened: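 Human liver microsomes (0.5 mg/mL) with 1 mM NADPH and 0.5 μM test compound, incubated for 40 min. Samples were taken before NADPH and at 5, 10, 20, 40 min, quenched with cold acetonitrile containing internal standard, and analysed by LC-MS/MS. Control incubations in buffer and without NADPH. Apparent clearance was calculated from depletion.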

[2] = Half life in human whole blood at 0.1 uM by LC-MS/MS analysis; type: ADME, tissue-based
[3] = Half life in human keratinocytes at 1 uM by LC-MS/MS analysis; type: ADME, cell-based, Keratinocyte
Procedure, shortened: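 Plated human epidermal keratinocytes (1 × 10⁴ cells/well) with 1 μM compound in duplicate for up to 24 h; sampled at 0, 1, 2, 4, 24 h, acetonitrile precipitation, LC-MS/MS. Controls in growth medium. Half-life reported.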

[4] = target: Phosphodiesterase 4 (Homo sapiens, UniProt P27815+Q08499+Q07343+Q08493); assay: Inhibition of PDE4 (unknown origin); type: protein assay
[5] = Half life in mini pig whole blood at 0.1 uM by LC-MS/MS analysis; type: ADME, tissue-based, Sus scrofa domesticus
[6] = Half life in rat whole blood at 0.1 uM by LC-MS/MS analysis; type: ADME, tissue-based
[7] = Clearance in human hepatocytes at 10 uM by UPLC/TOF-MS analysis; type: ADME, cell-based, Hepatocyte
[8] = Clearance in mini pig hepatocytes at 10 uM by UPLC/TOF-MS analysis; type: ADME, cell-based, Sus scrofa domesticus, Hepatocyte; conditions: read-out: CLH
[9] = Drug exposure in human assessed as ratio of drug level to total AUC at 0.25% of Isobutyl 1-[8-Methoxy-5-(1-oxo-3H-isobenzofuran-5-yl)-[1,2,4]-triazolo[1,5-a]pyridin-2-yl]cyclopropanecarboxylate dosed via topical administration in lipid cream; type: ADME, organism-based; conditions: in vivo, topical_or_ocular
[10] = Drug exposure in Isobutyl 1-[8-Methoxy-5-(1-oxo-3H-isobenzofuran-5-yl)-[1,2,4]-triazolo[1,5-a]pyridin-2-yl]cyclopropanecarboxylate dosed cynomolgus monkey assessed as ratio of drug level to total AUC; type: ADME, organism-based, Macaca fascicularis; conditions: in vivo
Procedure, shortened: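 Blood was drawn at 0.25–24 h after infusion start and 6, 12, 24 h after infusion end into EDTA-K3, then plasma stabilized with ascorbic acid. LC-MS/MS quantification of parent and metabolites; noncompartmental PK.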

[11] = Drug exposure in of Isobutyl 1-[8-Methoxy-5-(1-oxo-3H-isobenzofuran-5-yl)-[1,2,4]-triazolo[1,5-a]pyridin-2-yl]cyclopropanecarboxylate dosed Gottingen mini pig assessed as ratio of drug level to total AUC at 0.5 to 2 mg/kg, iv measured up to 24 hrs by LC-MS/MS analysis; type: ADME, organism-based, Sus scrofa domesticus; conditions: in vivo, dose 0.5-2 mg/kg
[12] = Drug exposure in of Isobutyl 1-[8-Methoxy-5-(1-oxo-3H-isobenzofuran-5-yl)-[1,2,4]-triazolo[1,5-a]pyridin-2-yl]cyclopropanecarboxylate dosed Sprague-Dawley rat assessed as ratio of drug level to total AUC at 0.075 mg/kg, iv measured up to 30 mins by LC-MS/MS analysis; type: ADME, organism-based; conditions: in vivo, 0.5 h
Procedure, shortened: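 Male Sprague Dawley rats (n = 3) received a single iv injection of 0.075 mg/kg (50 μg/mL, 1.5 mL/kg) in 20% cyclodextrin. Blood was taken from the tongue vein at 1, 3, 6, 9, 12, 15 and 30 min into lithium-heparin, diluted 1:1 with heparin water, and analysed by LC-MS/MS for parent and metabolites.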

[13] = Drug exposure in skin of Gottingen mini pig at 0.25% dosed topically as monoglyceride cream measured after 24 hrs by LC-MS/MS analysis; type: ADME, organism-based, Sus scrofa domesticus, Skin of body; conditions: in vivo, topical_or_ocular
Procedure, shortened: (§1)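 Female Göttingen minipigs received single topical application of 1 or 2.5 mg/g monoglyceride cream at 10 μL/cm² over 4 cm² of belly/flank; excess removed. At 24 h sites were tape stripped (2 + 10 strips), 8 mm punch biopsies were taken and snap frozen, then homogenized, acetonitrile precipitated and analysed by LC-MS/MS; n = 2.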

[14] = Drug exposure in skin of Gottingen mini pig at 0.1% dosed topically as monoglyceride cream measured after 24 hrs by LC-MS/MS analysis; type: ADME, organism-based, Sus scrofa domesticus, Skin of body; conditions: in vivo, topical_or_ocular; procedure, shortened: as §1
[15] = Cmax in cynomolgus monkey at 30 mg/kg, sc dosed as single administration; type: ADME, organism-based, Macaca fascicularis; design: route subcutaneous, dose 30 mg/kg; conditions: in vivo, read-out: Cmax
Procedure, shortened: (§2)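 Single subcutaneous dose of 30 mg/kg.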

[16] = Cmax in human patient with atopic dermatitis at 0.25% dosed topically as lipid cream; type: ADME, organism-based; design: dose 0.25 %; conditions: in vivo, topical or ocular
[17] = AUC (0 to 24 hrs) in cynomolgus monkey at 30 mg/kg, sc dosed as single administration; type: ADME, organism-based, Macaca fascicularis; design: time < 24 hr, route subcutaneous, dose 30 mg/kg; conditions: in vivo; procedure, shortened: as §2
[18] = AUC (0 to 24 hrs) in human patient with atopic dermatitis at 0.25% dosed topically as lipid cream; type: ADME, organism-based; design: time < 24 hr, dose 0.25 %; conditions: in vivo, topical or ocular

SMILES	CLint scaled at 0.5 µM [1] [mL/min/kg]	half-life at 0.1 µM [2] [h]	half-life at 1 µM [3] [h]	also measured
COc1ccc(-c2cccc(C#N)c2)n2nc(C3(C(=O)OCC(C)C)CC3)nc12	> 200	> 1	> 12	
COc1ccc(-c2cccc3c2COC3=O)n2nc(C3(C(=O)NCC(C)C)CC3)nc12	95	> 1	> 12	
COc1ccc(-c2ccc3c(c2)COC3=O)n2nc(C3CC3)nc12	64	0.2	> 12	
COc1ccc(C(=O)Cc2c(Cl)cncc2Cl)n2nc(C3CC3)nc12				IC50 [4]: 1.7 nM
COc1ccc(-c2cccc(C#N)c2)n2nc(C3(C(=O)O)CC3)nc12	< 10			
COc1ccc(-c2cccc(C#N)c2)n2nc(C3(CC(=O)O)CC3)nc12	< 10			
COc1ccc(-c2cccc(C#N)c2)n2nc(C3(COC(=O)C(C)C)CC3)nc12	> 200	0.467	1.2	
COc1ccc(-c2ccc3c(c2)COC3=O)n2nc(C3(C(=O)O)CC3)nc12	< 16	> 1	> 12	half-life at 0.1 µM [5]: > 1 h; half-life at 0.1 µM [6]: > 1 h; CLhep predicted at 10 µM [7]: 5.2 mL/min/kg; CLint scaled at 10 µM [8]: < 11 mL/min/kg; Drug uptake [9]: 15%; Drug uptake [10]: 45%; Drug uptake [11]: 55%; Drug uptake [12]: 55%; Drug uptake [13]: < 0.1 µM; Drug uptake [14]: < 0.1 µM; Cmax [15]: 71.7 ng/mL; Cmax [16]: 0.355 ng/mL; AUC(0-t) at 24 h [17]: 208 ng·h/mL; AUC(0-t) at 24 h [18]: 5.18 ng·h/mL
COc1ccc(-c2ccc3c(c2)COC3=O)n2nc(C3(C(=O)O[C@@H]4CCOC4)CC3)nc12	101	< 0.167	> 12	
COc1ccc(-c2ccc3c(c2)COC3=O)n2nc(C3(C(=O)NCC(C)C)CC3)nc12	> 200	< 0.167	10	
COC(=O)c1cccc(-c2ccc(OC)c3nc(C4(C(=O)NCC(C)C)CC4)nn23)c1	> 200	> 1	> 12	
COc1ccc(-c2ccc3c(c2)COC3=O)n2nc(C3(C(=O)OC4CCCCCC4)CC3)nc12	> 200	0.567	3.7	
COc1ccc(-c2cccc(C#N)c2)n2nc(C3(CCO)CC3)nc12	16			
COc1ccc(-c2ccc3c(c2)COC3=O)n2nc(C3(C(=O)OC4COC4)CC3)nc12	97	< 0.167	> 12	
CCCOC(=O)C1(c2nc3c(OC)ccc(-c4ccc5c(c4)COC5=O)n3n2)CC1	139	0.217	> 12	
CCOC(=O)C1(c2nc3c(OC)ccc(-c4ccc5c(c4)COC5=O)n3n2)CC1	140	0.183	> 12	
COc1ccc(-c2ccc3c(c2)COC3=O)n2nc(C3(C(=O)OC(C)(C)C)CC3)nc12	> 200	0.183	> 12	
COC(=O)c1ccc(-c2ccc(OC)c3nc(C4CC4)nn23)cc1	> 200	> 1	> 12	
COc1ccc(C(=O)Cc2c(Cl)cncc2Cl)n2ncnc12				IC50 [4]: 100 nM
COc1ccc(-c2ccc(C(=O)O)c(CO)c2)n2nc(C3(C(=O)OCC(C)(C)O)CC3)nc12				CLhep predicted at 10 µM [7]: 7.1 mL/min/kg; CLint scaled at 10 µM [8]: 13 mL/min/kg; Drug uptake [9]: 1%; Drug uptake [10]: 1%; Drug uptake ([11]; BLD = below limit of detection): Bld; Cmax [15]: 10.5 ng/mL; Cmax [16]: 0.029 ng/mL; AUC(0-t) at 24 h [17]: 19.4 ng·h/mL; AUC(0-t) at 24 h [18]: 0.27 ng·h/mL
